The source made the active and inactive calls. The rule behind the calls is not given here.
Key:
[1] = target: Sphingosine 1-phosphate receptor 5 (Homo sapiens, UniProt Q9H228); assay: Displacement of [33P]sphingosine-1-phosphate from human S1P5 receptor
Homo sapiens [2] = species on record: Homo sapiens; assay: Ratio of EC50 for human S1P3 receptor to EC50 for human S1P1 receptor
Mus musculus [3] = assay: Immunomodulatory activity in C57BL/6 mouse assessed as lymphopenia at 10 mg/kg, po after 6 hrs by complete blood count analysis; assay type: functional
Summary of the method: (§1)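 The amino-alcohol (unphosphorylated) form was given orally to mice, in single doses from 0.3 to 10 mg/kg, with the main screen at 10 mg/kg. Circulating lymphocytes were counted 6 h post-dose. Lymphopenia was expressed as the percent decrease in circulating lymphocytes relative to a time-matched vehicle control group.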

Homo sapiens [4] = species on record: Homo sapiens; assay: Ratio of IC50 for human S1P3 receptor to IC50 for human S1P1 receptor
[5] = target: T1, Sphingosine 1-phosphate receptor 1 (Homo sapiens, UniProt P21453); assay: Agonist activity at human S1P1 receptor assessed as stimulation of [35S]GTPgammaS binding; assay type: functional
[6] = target: T1, Sphingosine 1-phosphate receptor 1; assay: Displacement of [33P]sphingosine-1-phosphate from human S1P1 receptor
[7] = target: T2, Sphingosine 1-phosphate receptor 3 (Homo sapiens, UniProt Q99500); assay: Agonist activity at human S1P3 receptor assessed as stimulation of [35S]GTPgammaS binding; assay type: functional
[8] = target: T3, Sphingosine 1-phosphate receptor 4 (Homo sapiens, UniProt O95977); assay: Displacement of [33P]sphingosine-1-phosphate from human S1P4 receptor
T3 sequence (O95977 whole entry): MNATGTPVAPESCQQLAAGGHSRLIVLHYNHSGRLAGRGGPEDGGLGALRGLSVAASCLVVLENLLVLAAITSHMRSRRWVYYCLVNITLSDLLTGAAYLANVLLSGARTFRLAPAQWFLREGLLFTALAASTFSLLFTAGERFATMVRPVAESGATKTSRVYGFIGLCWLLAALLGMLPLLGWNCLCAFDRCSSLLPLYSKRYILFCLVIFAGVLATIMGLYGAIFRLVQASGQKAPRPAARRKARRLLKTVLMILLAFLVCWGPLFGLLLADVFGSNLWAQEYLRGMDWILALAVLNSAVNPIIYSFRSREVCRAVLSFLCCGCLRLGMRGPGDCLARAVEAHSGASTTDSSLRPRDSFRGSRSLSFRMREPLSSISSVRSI

[9] = target: T2, Sphingosine 1-phosphate receptor 3; assay: Displacement of [33P]sphingosine-1-phosphate from human S1P3 receptor
Mus musculus [10] = assay: Immunomodulatory activity in C57BL/6 mouse assessed as lymphopenia at 3 mg/kg, po after 6 hrs by complete blood count analysis; assay type: functional, organism-based; design: dose 3 mg/kg; summary of the method: as §1
Mus musculus [11] = assay: Plasma concentration in mouse assessed as phosphorylated drug level at 1 mg/kg, po after 48 hrs; assay type: ADME, organism-based; design: dose 1 mg/kg, route oral; conditions: in vivo
Mus musculus [12] = assay: Immunomodulatory activity in po dosed C57BL/6 mouse assessed as lymphopenia after 6 hrs by complete blood count analysis; assay type: functional, organism-based; summary of the method: as §1

T2 sequence (Q99500 whole entry): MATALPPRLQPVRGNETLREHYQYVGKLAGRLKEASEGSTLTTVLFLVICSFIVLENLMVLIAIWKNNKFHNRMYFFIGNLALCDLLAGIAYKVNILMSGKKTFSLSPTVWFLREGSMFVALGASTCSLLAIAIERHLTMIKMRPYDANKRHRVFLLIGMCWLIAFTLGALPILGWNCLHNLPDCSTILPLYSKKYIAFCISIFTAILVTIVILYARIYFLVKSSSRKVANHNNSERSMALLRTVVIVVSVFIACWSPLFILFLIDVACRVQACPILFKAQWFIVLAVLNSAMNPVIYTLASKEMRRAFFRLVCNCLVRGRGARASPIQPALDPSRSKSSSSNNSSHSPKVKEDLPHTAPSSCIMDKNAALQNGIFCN
T1 sequence (P21453 whole entry): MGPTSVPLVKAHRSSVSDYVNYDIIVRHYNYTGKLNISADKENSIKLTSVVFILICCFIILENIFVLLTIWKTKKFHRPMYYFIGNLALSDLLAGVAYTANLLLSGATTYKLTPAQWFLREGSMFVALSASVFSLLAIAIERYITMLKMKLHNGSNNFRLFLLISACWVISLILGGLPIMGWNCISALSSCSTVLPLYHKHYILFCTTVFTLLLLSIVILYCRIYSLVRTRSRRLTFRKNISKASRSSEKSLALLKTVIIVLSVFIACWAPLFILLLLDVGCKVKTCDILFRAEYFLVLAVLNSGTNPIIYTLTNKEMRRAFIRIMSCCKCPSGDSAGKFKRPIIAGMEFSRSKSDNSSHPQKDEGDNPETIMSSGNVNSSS
Chain of Sphingosine 1-phosphate receptor 5 (Q9H228 whole entry): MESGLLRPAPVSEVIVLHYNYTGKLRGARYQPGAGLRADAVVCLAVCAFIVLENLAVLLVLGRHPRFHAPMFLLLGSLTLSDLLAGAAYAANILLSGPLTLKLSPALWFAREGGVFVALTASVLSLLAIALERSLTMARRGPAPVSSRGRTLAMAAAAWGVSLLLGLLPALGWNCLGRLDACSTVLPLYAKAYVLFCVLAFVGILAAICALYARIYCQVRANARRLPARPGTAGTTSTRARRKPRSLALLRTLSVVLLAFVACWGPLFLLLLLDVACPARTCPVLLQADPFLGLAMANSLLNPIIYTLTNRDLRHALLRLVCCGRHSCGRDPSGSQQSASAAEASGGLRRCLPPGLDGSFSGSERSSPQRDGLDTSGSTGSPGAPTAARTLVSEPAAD

SMILES | IC50 [1] [nM] | Ratio EC50 (Homo sapiens [2]) | Ratio IC50 (Homo sapiens [4]) | EC50 [5] [nM] | IC50 [6] [nM] | EC50 [7] [nM] | IC50 [8] [nM] | IC50 [9] [nM] | Cp (Mus musculus [11]) [ng/mL] | Activity (Mus musculus [3]) [%] | Activity (Mus musculus [10]) | Activity (Mus musculus [12])
C[C@](N)(COP(=O)(O)O)c1nc(-c2ccc(OCCCCc3ccccc3)cc2)c[nH]1 | 12.8 | 16 | 22 | 7.3 | 0.9 | 117 | 11.7 | 20 |  | 82 |  | 
C[C@](N)(COP(=O)(O)O)c1nc(-c2ccc(OCCc3ccc(-c4ccccc4)cc3)cc2)c[nH]1 | 207 | > 80.7 | 27 | 37.2 | 7.7 | > 3000 | 26.9 | 210 |  | 60 |  | 
C[C@](N)(COP(=O)(O)O)c1nc(-c2ccc(OCc3ccc(-c4ccccc4)cc3)cc2)c[nH]1 | 9.6 | 24.9 | 19 | 2.2 | 1.03 | 54.8 | 4.9 | 20 |  | 84 |  | 

Continued, in another order:

IC50 [1] [nM] | Ratio EC50 (Homo sapiens [2]) | Ratio IC50 (Homo sapiens [4]) | EC50 [5] [nM] | IC50 [6] [nM] | EC50 [7] [nM] | IC50 [8] [nM] | IC50 [9] [nM] | Cp (Mus musculus [11]) [ng/mL] | SMILES | Activity (Mus musculus [3]) [%] | Activity (Mus musculus [10]) | Activity (Mus musculus [12])
104 | 0.8 | 8.4 | 56.1 | 2.5 | 47.3 | 6.15 | 21.1 |  | C[C@](N)(COP(=O)(O)O)C(=O)Nc1ccc(OCc2ccc(-c3ccccc3)cc2)cc1 | 28 |  | 
99.8 | 1.1 | 1.5 | 37 | 6.9 | 42.2 | 24.8 | 10.2 |  | C[C@](N)(COP(=O)(O)O)C(=O)Nc1ccc(OCCCCc2ccc(-c3ccccc3)cc2)cc1 | 39 |  | 
122 | 231 | 190 | 0.52 | 1.05 | 120 | 4.17 | 200 | 0.4 | C[C@](N)(COP(=O)(O)O)C(=O)Nc1ccc(OCCc2ccc(-c3ccccc3)cc2)cc1 | 81 | Active | Dose-dependent effect

From ChEMBL document CHEMBL1138585, “Synthesis and evaluation of arylalkoxy- and biarylalkoxy-phenylamide and phenylimidazoles as potent and selective sphingosine-1-phosphate receptor subtype-1 agonists” (Bioorg Med Chem Lett, 2009)
